Test results from ChEMBL document CHEMBL1143064, “Novel 9a-carbamoyl- and 9a-thiocarbamoyl-3-decladinosyl-6-hydroxy and 6-methoxy derivatives of 15-membered macrolides” (Bioorg Med Chem, 2007).
Values after ≈ are worked out from the molar mass of the structure shown.

Key:
Streptococcus pyogenes [1] = assay: Antibacterial activity against Streptococcus pyogenes-M after 24 hrs by microdilution method; assay type: functional
Procedure, shortened: (§1)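 Broth microdilution in Mueller–Hinton medium run on an automated liquid handler. Compounds dissolved in DMF (5 mg/ml stock) and tested in medium from 64 to 0.125 µg/ml. Plates incubated 24 h at 37 °C, then growth read as absorbance at 600 nm. MIC taken as the concentration giving 90% growth inhibition.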

Staphylococcus aureus [2] = assay: Antibacterial activity against Staphylococcus aureus-M after 24 hrs by microdilution method; assay type: functional; procedure, shortened: as §1
Streptococcus pneumoniae [3] = assay: Antibacterial activity against Streptococcus pneumoniae-M after 24 hrs by microdilution method; assay type: functional; procedure, shortened: as §1
Staphylococcus aureus [4] = assay: Antibacterial activity against Staphylococcus aureus-cMLS after 24 hrs by microdilution method; assay type: functional; procedure, shortened: as §1
Saccharomyces cerevisiae = assay: Toxicity against Saccharomyces cerevisiae; assay type: organism-based; conditions: in vivo
Procedure, shortened: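 Yeast used as a surrogate for eukaryotic cell toxicity. Microdilution in Mueller–Hinton medium with compound from a DMF stock (5 mg/ml), final range 64 to 0.125 µg/ml. Incubated 24 h at 37 °C, with optical density read at 600 nm. MIC defined as the concentration inhibiting growth by 90%.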

Streptococcus pyogenes [5] = assay: Antibacterial activity against Streptococcus pyogenes after 24 hrs by microdilution method; assay type: functional; procedure, shortened: as §1
Streptococcus pneumoniae [6] = assay: Antibacterial activity against Streptococcus pneumoniae after 24 hrs by microdilution method; assay type: functional; procedure, shortened: as §1
Haemophilus influenzae = assay: Antibacterial activity against Haemophilus influenzae after 24 hrs by microdilution method; assay type: functional; procedure, shortened: as §1

Row | Compound | MIC (Streptococcus pyogenes [1]) [µg/mL] | MIC (Staphylococcus aureus [2]) [µg/mL] | MIC (Streptococcus pneumoniae [3]) [µg/mL] | MIC (Staphylococcus aureus [4]) [µg/mL] | Activity (Saccharomyces cerevisiae) | MIC (Streptococcus pyogenes [5]) [µg/mL] | MIC (Streptococcus pneumoniae [6]) [µg/mL] | MIC (Haemophilus influenzae) [µg/mL]
1 | CC[C@H]1OC(=O)[C@H](C)[C@@H](O)[C@H](C)[C@@H](O[C@@H]2O[C@H](C)C[C@H](N(C)C)[C@H]2O)[C@](C)(O)C[C@@H](C)CN(C(=O)Nc2ccccc2C(F)(F)F)[C@H](C)[C@@H](O)[C@]1(C)O | > 64 | > 64 | > 64 | > 64 | Non-toxic | > 64 | > 64 | > 64
2 | CC[C@H]1OC(=O)[C@H](C)[C@@H](O)[C@H](C)[C@@H](O[C@@H]2O[C@H](C)C[C@H](N(C)C)[C@H]2O)[C@](C)(O)C[C@@H](C)CN(C(=S)Nc2cccc(C(F)(F)F)c2)[C@H](C)[C@@H](O)[C@]1(C)O | > 64 | > 64 | > 64 | > 64 | Non-toxic | > 64 | > 64 | > 64
3 | CC[C@H]1OC(=O)[C@H](C)C2O[C@@](C)(C[C@@H](C)CN(C(=O)Nc3ccc(Cl)cc3Cl)[C@H](C)[C@@H](O)[C@]1(C)O)[C@H](O[C@@H]1O[C@H](C)C[C@H](N(C)C)[C@H]1O)[C@H]2C | > 64 | > 64 | > 64 | > 64 | Non-toxic | > 64 | > 64 | > 64
4 | CC[C@H]1OC(=O)[C@H](C)[C@@H](O)[C@H](C)[C@@H](O[C@@H]2O[C@H](C)C[C@H](N(C)C)[C@H]2O)[C@](C)(O)C[C@@H](C)CN(C(=O)Nc2ccc(Cl)cc2Cl)[C@H](C)[C@@H](O)[C@]1(C)O | > 64 | > 64 | > 64 | > 64 | Non-toxic | > 64 | > 64 | > 64
5 | CC[C@H]1OC(=O)[C@H](C)[C@@H](O)[C@H](C)[C@@H](O[C@@H]2O[C@H](C)C[C@H](N(C)C)[C@H]2O)[C@](C)(OC)C[C@@H](C)CN(C(=O)NC(C)C)[C@H](C)[C@@H](O)[C@]1(C)O | > 64 | > 64 | > 64 | > 64 | Non-toxic | > 64 | 32 (≈ 47.3 µM) | > 64
6 | CC[C@H]1OC(=O)[C@H](C)C2O[C@@](C)(C[C@@H](C)CN(C(=O)NC(C)C)[C@H](C)[C@@H](O)[C@]1(C)O)[C@H](O[C@@H]1O[C@H](C)C[C@H](N(C)C)[C@H]1O)[C@H]2C | > 64 | > 64 | > 64 | > 64 | Non-toxic | > 64 | > 64 | > 64
7 | CCNC(=O)N1C[C@H](C)C[C@@](C)(O)[C@H](O[C@@H]2O[C@H](C)C[C@H](N(C)C)[C@H]2O)[C@@H](C)[C@H](O)[C@@H](C)C(=O)O[C@H](CC)[C@@](C)(O)[C@H](O)[C@H]1C | > 64 | > 64 | > 64 | > 64 | Non-toxic | > 64 | > 64 | > 64
8 | CC[C@H]1OC(=O)[C@H](C)[C@@H](O[C@H]2C[C@@](C)(OC)[C@@H](O)[C@H](C)O2)[C@H](C)[C@@H](O[C@@H]2O[C@H](C)C[C@H](N(C)C)[C@H]2O)[C@](C)(O)C[C@@H](C)C(=O)[C@H](C)[C@@H](O)[C@]1(C)O [ERYTHROMYCIN] | 8 (≈ 10.9 µM) | > 64 | 8 (≈ 10.9 µM) | > 64 |  | 0.125 (≈ 0.17 µM) | 0.125 (≈ 0.17 µM) | 4 (≈ 5.45 µM)
9 | C=CCNC(=S)N1C[C@H](C)C[C@@](C)(O)[C@H](O[C@@H]2O[C@H](C)C[C@H](N(C)C)[C@H]2O)[C@@H](C)[C@H](O)[C@@H](C)C(=O)O[C@H](CC)[C@@](C)(O)[C@H](O)[C@H]1C | > 64 | > 64 | > 64 | > 64 | Non-toxic | > 64 | > 64 | > 64
10 | CC[C@H]1OC(=O)[C@H](C)C(=O)[C@H](C)[C@@H](O[C@@H]2O[C@H](C)C[C@H](N(C)C)[C@H]2O)[C@](C)(OC)C[C@@H](C)CN(C(=O)Nc2ccc(Cl)cc2Cl)[C@H](C)[C@@H](O)[C@]1(C)O | > 64 | > 64 | 8 (≈ 10.3 µM) | > 64 | Non-toxic | 16 (≈ 20.6 µM) | 8 (≈ 10.3 µM) | > 64
11 | CC[C@H]1OC(=O)[C@H](C)[C@@H](O)[C@H](C)[C@@H](O[C@@H]2O[C@H](C)C[C@H](N(C)C)[C@H]2O)[C@](C)(OC)C[C@@H](C)CN(C(=O)Nc2ccc(Cl)cc2Cl)[C@H](C)[C@@H](O)[C@]1(C)O | > 64 | > 64 | > 64 | > 64 | Non-toxic | > 64 | > 64 | > 64
12 | CC[C@H]1OC(=O)[C@H](C)C2(O)O[C@@](C)(C[C@@H](C)CN(C(=O)NC(C)C)[C@H](C)[C@@H](O)[C@]1(C)O)[C@H](O[C@@H]1O[C@H](C)C[C@H](N(C)C)[C@H]1O)[C@H]2C | > 64 | > 64 | > 64 | > 64 | Non-toxic | > 64 | > 64 | > 64
13 | CC[C@H]1OC(=O)/C(C)=C\[C@H](C)[C@@H](O[C@@H]2O[C@H](C)C[C@H](N(C)C)[C@H]2O)[C@](C)(OC)C[C@@H](C)CN(C(=O)NC(C)C)[C@H](C)[C@@H](O)[C@]1(C)O | > 64 | > 64 | > 64 | > 64 | Non-toxic | 16 (≈ 24.3 µM) | 8 (≈ 12.2 µM) | > 64
14 | CC[C@H]1OC(=O)[C@H](C)[C@@H](OC(=O)Cc2ccc([N+](=O)[O-])cc2)[C@H](C)[C@@H](O[C@@H]2O[C@H](C)C[C@H](N(C)C)[C@H]2O)[C@](C)(O)C[C@@H](C)CN(C(=O)Nc2ccc(Cl)cc2Cl)[C@H](C)[C@@H](O)[C@]1(C)O | 32 (≈ 34.5 µM) | 32 (≈ 34.5 µM) | 4 (≈ 4.31 µM) | 32 (≈ 34.5 µM) | Non-toxic | 4 (≈ 4.31 µM) | 2 (≈ 2.16 µM) | 32 (≈ 34.5 µM)
15 | CC[C@H]1OC(=O)[C@H](C)C(=O)[C@H](C)[C@@H](O[C@@H]2O[C@H](C)C[C@H](N(C)C)[C@H]2O)[C@](C)(OC)C[C@@H](C)CN(C(=O)NC(C)C)[C@H](C)[C@@H](O)[C@]1(C)O | > 64 | > 64 | > 64 | > 64 | Non-toxic | 16 (≈ 23.7 µM) | 8 (≈ 11.9 µM) | > 64
16 | CC[C@H]1OC(=O)[C@H](C)[C@@H](O)[C@H](C)[C@@H](O[C@@H]2O[C@H](C)C[C@H](N(C)C)[C@H]2O)[C@](C)(O)C[C@@H](C)CN(C(=O)NC(C)C)[C@H](C)[C@@H](O)[C@]1(C)O | > 64 | > 64 | > 64 | > 64 | Non-toxic | > 64 | > 64 | > 64
17 | CC[C@H]1OC(=O)[C@H](C)[C@@H](O)[C@H](C)[C@@H](O[C@@H]2O[C@H](C)C[C@H](N(C)C)[C@H]2O)[C@](C)(O)C[C@@H](C)CN(C(=S)NCc2ccccc2)[C@H](C)[C@@H](O)[C@]1(C)O | > 64 | > 64 | > 64 | > 64 | Non-toxic | > 64 | > 64 | > 64
